ChEMBL document CHEMBL1124724, “Steroidal A ring aryl carboxylic acids: a new class of steroid 5 alpha-reductase inhibitors” (J Med Chem, 1990)

How the values were obtained:
[1] = Inhibition of Steroid 5-alpha-reductase of benign hyperplastic human prostatic tissue; settings: read-out: Ki app
Summary of the method: (§1)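 Ethyl acetate quench with carrier steroids; product is DHT plus ADIOL from radiolabel split. Ki,app is given as a range over several microsome preparations; >10 000 means under 50% inhibition at top concentration.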

[2] = target: T1, Steroid 5-alpha-reductase (Rattus norvegicus, UniProt P24008+P31214); test: Inhibition of Steroid 5-alpha-reductase of rat ventral prostate tissue; type: tissue-based, Prostate gland
T1 sequence (P24008 whole entry): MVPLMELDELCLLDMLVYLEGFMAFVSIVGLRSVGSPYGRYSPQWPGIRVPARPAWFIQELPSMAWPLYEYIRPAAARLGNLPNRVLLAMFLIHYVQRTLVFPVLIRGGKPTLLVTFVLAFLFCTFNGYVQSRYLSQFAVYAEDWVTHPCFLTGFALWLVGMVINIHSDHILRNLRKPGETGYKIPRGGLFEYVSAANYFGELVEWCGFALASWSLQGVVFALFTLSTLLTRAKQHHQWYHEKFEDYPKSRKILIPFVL
T1 sequence (P31214 whole entry): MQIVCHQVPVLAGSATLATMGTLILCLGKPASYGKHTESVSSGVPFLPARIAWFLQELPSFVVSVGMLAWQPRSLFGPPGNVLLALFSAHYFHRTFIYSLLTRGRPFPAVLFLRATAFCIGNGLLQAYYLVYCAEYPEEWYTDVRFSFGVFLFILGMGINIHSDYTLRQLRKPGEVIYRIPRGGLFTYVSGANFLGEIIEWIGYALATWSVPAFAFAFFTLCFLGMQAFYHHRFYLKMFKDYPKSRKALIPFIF
Summary of the method: (§2)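 Activity is total 5α-reduced products (DHT + ADIOL) by radiolabel after ethyl acetate extraction. Ki,app is given as a range across microsome preparations; >10 000 means under 50% inhibition at highest concentration.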

[3] = target: T2, 3-oxo-5-alpha-steroid 4-dehydrogenase 2 (Homo sapiens, UniProt P31213); test: In vitro inhibition against Steroid 5-alpha-reductase of benign hyperplastic human prostatic tissue expressed as apparent inhibition constant; type: functional; settings: read-out: Ki app; summary of the method: as §1
T2 sequence (P31213 whole entry): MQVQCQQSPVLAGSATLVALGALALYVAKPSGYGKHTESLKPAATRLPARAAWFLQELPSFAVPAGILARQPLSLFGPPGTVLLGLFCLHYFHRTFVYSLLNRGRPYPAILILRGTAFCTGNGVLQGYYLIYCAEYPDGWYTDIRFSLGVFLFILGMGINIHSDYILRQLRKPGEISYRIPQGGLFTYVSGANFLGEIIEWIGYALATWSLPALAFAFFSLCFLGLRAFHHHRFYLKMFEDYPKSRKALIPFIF

[4] = target: T1, Steroid 5-alpha-reductase; test: In vitro inhibition against Steroid 5-alpha-reductase of whole rat ventral prostate tissue expressed as apparent inhibition constant; type: functional, tissue-based, Prostate gland; summary of the method: as §2

CC(C)N(C(=O)[C@H]1CC[C@H]2[C@@H]3CCc4cc(C(=O)O)ccc4[C@H]3CC[C@]12C)C(C)C
Ki [1]: 20 nM
Ki app [2]: 356 nM

CC(C)N(C(=O)[C@H]1CC[C@H]2[C@@H]3CCc4c(ccc(C(=O)O)c4Br)[C@H]3CC[C@]12C)C(C)C
Ki [1]: 212 nM
Ki app [2]: 1900 nM

CC(C)N(C(=O)[C@H]1CC[C@H]2[C@@H]3CCc4c(ccc(C(=O)O)c4F)[C@H]3CC[C@]12C)C(C)C
Ki [1]: 10 nM
Ki app [2]: 500 nM

Cc1c(C(=O)O)ccc2c1CC[C@@H]1[C@@H]2CC[C@]2(C)[C@@H](C(=O)N(C(C)C)C(C)C)CC[C@@H]12
Ki [1]: 260 nM
Ki app [2]: 7000 nM

CC(C)(C)NC(=O)[C@H]1CC[C@H]2[C@@H]3CCc4cc(C(=O)O)ccc4[C@H]3CC[C@]12C
Ki [1]: 43 nM
Ki app [2]: 150 nM

CC(C)N(C(=O)[C@H]1CC[C@H]2[C@@H]3CCc4c(ccc(C(=O)O)c4Cl)[C@H]3CC[C@]12C)C(C)C
Ki [1]: 120 nM
Ki app [2]: 900 nM

CC(C)N(C(=O)[C@H]1CC[C@H]2[C@@H]3CCc4c(ccc(C(=O)O)c4C#N)[C@H]3CC[C@]12C)C(C)C
Ki [1]: 200 nM
Ki app [2]: > 10000 nM

CC(C)N(C(=O)[C@H]1CC[C@H]2[C@@H]3CCc4cc(C(=O)O)c(Cl)cc4[C@H]3CC[C@]12C)C(C)C
Ki [1]: 35 nM
Ki app [2]: 200 nM

CC(C)N(C(=O)[C@H]1CC[C@H]2[C@@H]3CCc4cc(C(=O)O)c(C#N)cc4[C@H]3CC[C@]12C)C(C)C
Ki [1]: 65 nM
Ki app [2]: 950 nM

Cc1cc2c(cc1C(=O)O)CC[C@@H]1[C@@H]2CC[C@]2(C)[C@@H](C(=O)N(C(C)C)C(C)C)CC[C@@H]12
Ki [1]: 60 nM
Ki app [2]: 340 nM

CC(C)N(C(=O)[C@H]1CC[C@H]2[C@@H]3CCc4cc(C(=O)O)c(Br)cc4[C@H]3CC[C@]12C)C(C)C
Ki [1]: 76 nM
Ki app [2]: 260 nM

CC(C)N(C(=O)[C@H]1CC[C@H]2[C@@H]3CCc4cc(C(=O)O)c(C(=O)O)cc4[C@H]3CC[C@]12C)C(C)C
Ki [3]: 5000 nM
Ki app [4]: > 10000 nM

CC(C)N(C(=O)[C@H]1CCC2C3C=Cc4cc(C(=O)O)ccc4C3CC[C@@]21C)C(C)C (stereo not given in full)
Ki [1]: 30 nM
Ki app [2]: 450 nM

CC(C)N(C(=O)[C@H]1CCC2c3ccc4cc(C(=O)O)ccc4c3CC[C@@]21C)C(C)C (stereo not given in full)
Ki [1]: 36 nM
Ki app [2]: 350 nM

CC(C)(C)NC(=O)C1=CCC2C3CCc4cc(C(=O)O)ccc4C3CC[C@]12C (stereo not given in full)
Ki [1]: 60 nM
Ki app [2]: 200 nM
